Calls of active or inactive are those of the source. No cut-off for these calls is given here.
Tests used:
[1] = molecular target: T1, 5-hydroxytryptamine receptor 7 (Homo sapiens, UniProt P34969); experiment: Displacement of [3H]LSD from human recombinant 5HT7 receptor expressed in CHO cells; assay type: cell-based
In short: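 Cloned human 5-HT7 receptor from CHO cells, labelled with [3H]LSD; nonspecific binding with 25 µM clozapine. Stopped by filtration on PEI-soaked GF/C filters, then scintillation counting. Ki from two displacement curves of nine concentrations each, run in triplicate.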

[2] = molecular target: T2, 5-hydroxytryptamine receptor 1A (Rattus norvegicus) (UniProt P19327); experiment: Displacement of [3H]8-OH-DPAT from 5HT1A receptor in rat frontal cortex membrane at 0.1 uM; assay type: cell membranes
T2 sequence (whole entry): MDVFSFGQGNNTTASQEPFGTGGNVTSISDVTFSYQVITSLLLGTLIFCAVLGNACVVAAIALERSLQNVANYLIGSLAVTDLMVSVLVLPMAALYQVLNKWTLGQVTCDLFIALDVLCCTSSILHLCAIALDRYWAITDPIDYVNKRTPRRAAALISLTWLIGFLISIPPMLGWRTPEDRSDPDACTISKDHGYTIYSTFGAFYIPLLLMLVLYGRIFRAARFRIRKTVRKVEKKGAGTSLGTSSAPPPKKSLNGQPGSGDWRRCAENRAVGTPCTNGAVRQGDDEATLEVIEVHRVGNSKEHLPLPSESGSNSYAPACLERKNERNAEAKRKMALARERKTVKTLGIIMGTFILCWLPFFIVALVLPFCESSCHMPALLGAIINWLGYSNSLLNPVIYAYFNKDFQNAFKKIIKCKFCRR
In short: (§1)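 Rat tissue homogenized in 50 mM Tris-HCl pH 7.7, washed by repeated 40000g spins with a 10 min 37 °C incubation. Buffer: Tris-HCl, 6.66 mM CaCl2, 16.66 µM pargyline, 0.166% ascorbate. Labelled with 1.5 nM [3H]8-OH-DPAT, 45 min at 25 °C; nonspecific with 10 µM 5-HT. GF/B filtration, then scintillation counting; percent inhibition.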

Rattus norvegicus = experiment: Anxiolytic activity in ip dosed Wistar rat assessed as number of punished licks for 5 mins by conflict drinking test; assay type: functional; conditions: read-out: MED
In short: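 Modified Vogel test in male Wistar rats, 160–180 g, water-deprived 48 h and fasted 24 h. Dosed ip 30 min before test. After a 30 s free-drinking period, 600 µA, 0.6 s shocks came through the spout every 20 licks over 5 min. Punished licks counted; minimal effective dose reported.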

[3] = molecular target: T2, 5-hydroxytryptamine receptor 1A (Rattus norvegicus); experiment: Displacement of [3H]8-OH-DPAT from 5HT1A receptor in rat frontal cortex membrane at 10 nM; assay type: cell membranes; in short: as §1
Mus musculus = experiment: Anxiolytic activity in ip dosed NMRI mouse assessed as behavioral activity for 5 mins by light dark assay; assay type: functional; conditions: read-out: MED
In short: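 Male NMRI mice, 25–33 g, kept in a dark room and dosed ip 30 min before test, then placed in the centre of the lit area. Over 5 min, time in each area, transitions, and horizontal and vertical activity were recorded. Minimal effective dose by one-way ANOVA with Duncan's test.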

[4] = molecular target: T1, 5-hydroxytryptamine receptor 7; experiment: Antagonist activity at human 5HT7A receptor expressed in CHO cells assessed as inhibition of […]-induced cAMP elevation at 10 nM administered before […] challenge; assay type: functional, cell-based; parameters: scale not given: the % may be the effect or the level left
In short: (§2)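 CHO cells stably expressing human 5-HT7A, cultured in F12:DMEM with 5% FCS, seeded 24 h ahead. Compounds from 1 mM DMSO stock (final DMSO 0.1%) preincubated 10 min, then 20 min with 10 nM 5-CT at 37 °C. Cells lysed, cAMP by EIA, normalized to BCA protein. The 5-CT-induced level is taken as 100%; six independent experiments.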

[5] = molecular target: T1, 5-hydroxytryptamine receptor 7; experiment: Antagonist activity at human 5HT7A receptor expressed in CHO cells assessed as inhibition of […]-induced cAMP elevation at 1 uM; assay type: functional, cell-based; parameters: scale not given: the % may be the effect or the level left; in short: as §2

T1 sequence (P34969 whole entry): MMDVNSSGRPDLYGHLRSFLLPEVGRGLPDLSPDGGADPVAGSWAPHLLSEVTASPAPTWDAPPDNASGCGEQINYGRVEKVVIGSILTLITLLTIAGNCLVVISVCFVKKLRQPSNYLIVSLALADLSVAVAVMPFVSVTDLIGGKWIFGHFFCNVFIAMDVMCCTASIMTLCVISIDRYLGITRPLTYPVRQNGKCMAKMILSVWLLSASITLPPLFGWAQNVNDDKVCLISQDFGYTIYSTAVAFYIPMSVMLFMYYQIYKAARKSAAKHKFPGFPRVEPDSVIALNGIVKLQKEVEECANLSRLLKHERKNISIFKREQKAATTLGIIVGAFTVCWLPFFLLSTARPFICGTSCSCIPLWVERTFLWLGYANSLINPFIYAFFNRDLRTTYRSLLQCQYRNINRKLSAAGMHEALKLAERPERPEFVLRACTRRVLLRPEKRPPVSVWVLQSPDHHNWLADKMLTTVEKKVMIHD

Row | SMILES | Ki ([1]; read-out: Ki) [nM] | Activity [2] [%] | Activity [3] [%] | Ki ([1]; read-out: Log Ki (converted)) [nM] | Activity [4] | Activity [5] [%] | minimal effective dose (Rattus norvegicus) [mg/kg] | minimal effective dose (Mus musculus) [mg/kg]
1 | CCC1(CCCCN2CCN(c3cccc(Cl)c3)CC2)C(=O)Nc2ccc(Cl)cc21 (configuration not stated) | 8.27 | 18 |  |  |  |  | > 20 | 
2 | CCC1(CCCN2CCN(c3cccc(Cl)c3)CC2)C(=O)Nc2ccccc21 (configuration not stated) | 21 | 91 | 57 |  |  |  | > 20 | 3
3 | CCC1(CCCCN2CCN(c3ccccc3OC)CC2)C(=O)N(Cc2ccccc2)c2ccccc21 (configuration not stated) | 6.57 | 86 | 32 |  |  |  | > 20 | 
4 | CCC1(CCCCN2CCN(c3cccc(Cl)c3)CC2)C(=O)Nc2c(Cl)cc(Cl)cc21 (configuration not stated) | 9.46 | 7 |  |  |  |  | > 20 | 
5 | CCC1(CCCCN2CCN(c3ccc(OC)cc3)CC2)C(=O)Nc2ccccc21 (configuration not stated) | 25.4 | 24 | 3 |  |  |  | > 20 | 
6 | CCC1(CCCCN2CCN(c3ccccc3)CC2)C(=O)N(C)c2ccccc21 (configuration not stated) | 33.4 | 42 | 12 |  |  |  | 20 | 
7 | COc1ccccc1N1CCN(CCCCC23CCCc4cccc(c42)NC3=O)CC1 (configuration not stated) |  |  |  | 2.14 |  |  |  | 
8 | CCC1(CCCCN2CC=C(c3ccc(F)cc3)CC2)C(=O)Nc2ccccc21 (configuration not stated) | 1.19 | 19 |  |  |  | > 95 | 20 | 
9 | CC1CCN(CC[C@H]2CCCN2S(=O)(=O)c2cccc(O)c2)CC1 |  |  |  |  | 80% | > 95 |  | 
10 | CCC1(CCCCN2CCc3ccccc3C2)C(=O)Nc2ccccc21 (configuration not stated) | 7.65 | 52 |  |  |  | > 95 | > 20 | 
11 | CCC1(CCCCN2CCN(c3cccc(Cl)c3)CC2)C(=O)Nc2cc(F)c(Cl)cc21 (configuration not stated) | 9.07 | 16 |  |  |  |  | 20 | 
12 | CCC1(CCCCN2CCN(c3ccc(Cl)cc3)CC2)C(=O)Nc2cc(F)c(Cl)cc21 (configuration not stated) | 6.99 | 0 |  |  |  |  |  | 
13 | CCC1(CCCCN2CCC(C)CC2)C(=O)Nc2ccccc21 (configuration not stated) |  | 0 |  |  |  | > 95 |  | 
14 | CCC1(CCCCN2CC=C(c3ccc(Cl)cc3)CC2)C(=O)Nc2ccccc21 (configuration not stated) | 1.02 | 10 |  |  | inactive | > 95 | > 20 | 

More lines, in order of falling Ki ([1]; read-out: Ki), values ahead:

Row | Ki ([1]; read-out: Ki) [nM] | Activity [2] [%] | Activity [3] [%] | Ki ([1]; read-out: Log Ki (converted)) [nM] | Activity [4] | Activity [5] [%] | SMILES | minimal effective dose (Rattus norvegicus) [mg/kg] | minimal effective dose (Mus musculus) [mg/kg]
15 | 5.97 | 0 |  |  |  |  | CCC1(CCCCN2CCN(c3ccc(Cl)cc3)CC2)C(=O)Nc2c(Cl)cc(F)cc21 (configuration not stated) | > 20 | 
16 | 5.38 | 79 | 28 |  |  |  | CCC1(CCCCN2CCN(c3ccccc3OC)CC2)C(=O)Nc2ccccc21 (configuration not stated) | 10 | 
17 | 5.3 | 11 |  |  |  |  | CCC1(CCCCN2CCC(c3ccc(F)cc3)CC2)C(=O)Nc2ccccc21 (configuration not stated) | 20 | > 10
18 | 5.11 | 51 | 9 |  |  |  | CCC1(CCCCN2CCN(c3ccccc3Cl)CC2)C(=O)Nc2ccccc21 (configuration not stated) | > 20 | 
19 | 4.75 | 31 |  |  |  |  | CCC1(CCCCN2CCN(c3cccc(Cl)c3)CC2)C(=O)Nc2c(Cl)cc(F)cc21 (configuration not stated) | > 20 | > 10
20 | 4.31 | 29 |  |  |  |  | CCC1(CCCCN2CCc3sccc3C2)C(=O)Nc2ccccc21 (configuration not stated) | > 20 | > 10
21 | 3.72 | 0 |  |  |  |  | CCC1(CCCCN2CCN(c3ccc(Cl)cc3)CC2)C(=O)Nc2ccc(Cl)cc21 (configuration not stated) | > 20 | 
22 | 2.81 | 9 |  |  |  |  | CCC1(CCCCN2CCN(c3ccc(Cl)cc3)CC2)C(=O)Nc2ccc(F)cc21 (configuration not stated) | > 20 | > 10
23 | 2.55 | 33 | 6 |  |  |  | CCC1(CCCCN2CCN(c3cccc(OC)c3)CC2)C(=O)Nc2ccccc21 (configuration not stated) | > 20 | 
24 | 2.11 | 24 |  |  |  |  | CCC1(CCCCN2CCN(c3cccc(Cl)c3)CC2)C(=O)Nc2ccc(F)cc21 (configuration not stated) | < 5 | > 10
25 | 2.07 | 26 | 6 |  |  |  | CCC1(CCCCN2CCN(c3ccccc3)CC2)C(=O)Nc2ccccc21 (configuration not stated) | 10 | 
26 | 1.96 | 43 |  |  |  |  | O=C1Nc2ccc(F)cc2C1CCCCN1CCN(c2cccc(Cl)c2)CC1 (configuration not stated) | > 20 | 
27 | 1.8 | 12 |  |  | inactive | > 95 | CC(C)CC1(CCCCN2CCN(c3cccc(Cl)c3)CC2)C(=O)Nc2ccccc21 (configuration not stated) | 10 | > 10
28 | 1.5 | 7 |  |  |  |  | CCC1(CCCCN2CCN(c3ccc(F)cc3)CC2)C(=O)Nc2ccc(F)cc21 (configuration not stated) | > 20 | 
29 | 1.24 | 11 | 0 |  |  |  | CCC1(CCCCCN2CCN(c3ccc(Cl)cc3)CC2)C(=O)Nc2ccccc21 (configuration not stated) | > 20 | 
30 | 0.67 | 37 | 11 |  |  |  | CCC1(CCCCN2CCN(c3cccc(Cl)c3)CC2)C(=O)Nc2cc(F)ccc21 (configuration not stated) | > 20 | 
31 | 0.66 | 11 | 0 |  | 40% | > 95 | CCC1(CCCCN2CCN(c3ccc(C)c(Cl)c3)CC2)C(=O)Nc2ccccc21 (configuration not stated) | > 20 | 
32 | 0.63 | 11 | 0 |  |  |  | CCC1(CCCCN2CCN(c3ccc(Cl)c(Cl)c3)CC2)C(=O)Nc2ccccc21 (configuration not stated) | > 20 | 
33 | 0.6 | 14 | 0 |  |  |  | CCC1(CCCCN2CCN(c3ccc(F)c(Cl)c3)CC2)C(=O)Nc2ccccc21 (configuration not stated) | > 20 | 
34 | 0.43 | 10 | 12 |  |  |  | CCC1(CCCCN2CCN(c3ccc(F)cc3)CC2)C(=O)Nc2ccccc21 (configuration not stated) | 10 | < 1

— ChEMBL document CHEMBL1144747, “(Phenylpiperazinyl-butyl)oxindoles as selective 5-HT7 receptor antagonists” (J Med Chem, 2008)
